Here are results for 3 molecules from ChEMBL document CHEMBL1143782, “Alpha-aminothiazole-gamma-aminobutanoic amides as potent, small molecule CCR2 receptor antagonists” (Bioorg Med Chem Lett, 2007).

The structures appear in SMILES notation. pIC50: −log10 of the molar value.

For series [1], the target named is T1, C-C chemokine receptor type 2 (Homo sapiens, UniProt P41597). Put plainly: Displacement of [125I]MCP-1 from human CCR2 expressed in monocytes 1 uM. The series is classed as cell-based.
Target sequence in this assay (P41597 whole entry, looked up): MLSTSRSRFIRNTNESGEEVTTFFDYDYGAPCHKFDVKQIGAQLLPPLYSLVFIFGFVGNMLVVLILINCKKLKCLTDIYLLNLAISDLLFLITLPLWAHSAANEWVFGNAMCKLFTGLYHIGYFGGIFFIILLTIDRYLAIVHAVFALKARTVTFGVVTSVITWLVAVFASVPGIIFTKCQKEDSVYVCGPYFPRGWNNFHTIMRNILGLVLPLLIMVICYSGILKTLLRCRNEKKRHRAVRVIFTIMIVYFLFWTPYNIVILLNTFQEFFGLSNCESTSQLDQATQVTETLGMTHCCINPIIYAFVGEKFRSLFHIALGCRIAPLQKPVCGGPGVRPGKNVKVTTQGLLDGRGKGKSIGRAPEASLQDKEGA
For series [2], the target named is T2, C-C chemokine receptor type 3 (Homo sapiens) (UniProt P51677).
T2 sequence (whole entry): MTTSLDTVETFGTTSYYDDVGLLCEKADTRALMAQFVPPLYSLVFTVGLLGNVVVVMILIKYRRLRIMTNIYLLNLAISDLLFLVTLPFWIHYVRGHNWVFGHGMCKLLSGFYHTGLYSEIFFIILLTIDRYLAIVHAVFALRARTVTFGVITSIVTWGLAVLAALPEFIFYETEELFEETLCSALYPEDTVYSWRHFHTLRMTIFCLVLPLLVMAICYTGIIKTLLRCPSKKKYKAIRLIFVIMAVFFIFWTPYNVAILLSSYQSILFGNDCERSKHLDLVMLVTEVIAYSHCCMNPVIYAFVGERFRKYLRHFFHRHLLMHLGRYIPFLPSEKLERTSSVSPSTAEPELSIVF
Put plainly: Inhibition of CCR3 at 1uM.

A short description of series [3]: Tmax in Beagle dog. Particulars: in vivo. The series is classed as ADME, organism-based, Canis lupus familiaris.
A short description of series [4]: Clearance in Sprague-Dawley rat. Particulars: in vivo. The series is classed as ADME, organism-based.
Series [5] can be described thus: Cmax in Beagle dog. The class given is ADME, organism-based, Canis lupus familiaris. To be noted: in vivo.
The target in series [6] is C-X-C chemokine receptor type 4 (Homo sapiens) (UniProt P61073). Put plainly: Inhibition of CXCR4 at 1uM.
A short description of series [7]: Half life in Beagle dog. The class given is ADME, organism-based, Canis lupus familiaris. To be noted: in vivo.
Series [8] addresses T3, C-C chemokine receptor type 1 (Homo sapiens) (UniProt P32246).
T3 sequence (whole entry): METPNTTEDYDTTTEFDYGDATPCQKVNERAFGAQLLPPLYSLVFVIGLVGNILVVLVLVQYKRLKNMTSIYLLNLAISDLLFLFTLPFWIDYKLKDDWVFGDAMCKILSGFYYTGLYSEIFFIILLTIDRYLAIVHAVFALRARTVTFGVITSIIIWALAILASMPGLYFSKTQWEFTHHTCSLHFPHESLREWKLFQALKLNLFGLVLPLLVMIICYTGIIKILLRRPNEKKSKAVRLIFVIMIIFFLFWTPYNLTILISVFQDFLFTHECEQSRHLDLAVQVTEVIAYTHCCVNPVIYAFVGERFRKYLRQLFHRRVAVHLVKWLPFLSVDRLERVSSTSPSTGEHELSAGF
Put plainly: Inhibition of CCR1 at 1uM.

Series [9] can be described thus: Bioavailability in Beagle dog. The series is classed as ADME, organism-based, Canis lupus familiaris. Particulars: in vivo.
The nature of series [10]: Cmax in Sprague-Dawley rat. To be noted: in vivo. The series is classed as ADME, organism-based.
Series [11] in a line: Bioavailability in Sprague-Dawley rat. The class given is ADME, organism-based. To be noted: in vivo.
In series [12] the target is T1, C-C chemokine receptor type 2. The experiment in a line: Displacement of [125I]MCP1 from human CCR2 expressed in monocytes. The class given is cell-based. The gist of the method:
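Human CCR2 binding was read as inhibition of 125I-MCP-1 binding to monocyte cells stably transfected with CCR2. The assay was run in the presence of 0.5% BSA, using membranes of these cells.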
Target sequence in this assay (P41597 whole entry): as the sequence (P41597 whole entry, looked up) above

Series [13] in a line: Volume of distribution in Sprague-Dawley rat. The class given is ADME, organism-based. Particulars: in vivo, read-out: Vdss.
Series [14] deals with T4, C-C chemokine receptor type 4 (Homo sapiens) (UniProt P51679).
T4 sequence (whole entry): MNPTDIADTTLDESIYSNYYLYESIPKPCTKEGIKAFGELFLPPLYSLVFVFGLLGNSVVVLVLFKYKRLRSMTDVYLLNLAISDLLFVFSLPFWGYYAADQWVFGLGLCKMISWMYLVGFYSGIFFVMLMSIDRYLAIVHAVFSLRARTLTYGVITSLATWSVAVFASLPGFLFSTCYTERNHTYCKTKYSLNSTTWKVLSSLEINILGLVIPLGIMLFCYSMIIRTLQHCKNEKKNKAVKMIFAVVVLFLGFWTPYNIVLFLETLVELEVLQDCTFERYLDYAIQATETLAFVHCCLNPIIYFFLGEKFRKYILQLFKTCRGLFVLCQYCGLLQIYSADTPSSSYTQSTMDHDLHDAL
Put plainly: Inhibition of CCR4 at 1uM.

Series [15] can be described thus: Volume of distribution in Beagle dog. The class given is ADME, organism-based, Canis lupus familiaris. Particulars: in vivo, read-out: Vdss.
Series [16] is described as follows: Half life in Sprague-Dawley rat. The class given is ADME, organism-based. To be noted: in vivo.
Series [17] in a line: Tmax in Sprague-Dawley rat. The series is classed as ADME, organism-based. Particulars: in vivo.
The target in series [18] is C-C chemokine receptor type 5 (Homo sapiens) (UniProt P51681). The experiment in a line: Inhibition of CCR5 at 1uM.
Series [19] can be described thus: Clearance in Beagle dog. The series is classed as ADME, organism-based, Canis lupus familiaris. Particulars: in vivo.
Series [20] has as its target Substance-P receptor (Homo sapiens) (UniProt P25103). Put plainly: Inhibition of NK1 receptor at 1uM.

C-X-C chemokine receptor type 4 (Homo sapiens), sequence (P61073 whole entry): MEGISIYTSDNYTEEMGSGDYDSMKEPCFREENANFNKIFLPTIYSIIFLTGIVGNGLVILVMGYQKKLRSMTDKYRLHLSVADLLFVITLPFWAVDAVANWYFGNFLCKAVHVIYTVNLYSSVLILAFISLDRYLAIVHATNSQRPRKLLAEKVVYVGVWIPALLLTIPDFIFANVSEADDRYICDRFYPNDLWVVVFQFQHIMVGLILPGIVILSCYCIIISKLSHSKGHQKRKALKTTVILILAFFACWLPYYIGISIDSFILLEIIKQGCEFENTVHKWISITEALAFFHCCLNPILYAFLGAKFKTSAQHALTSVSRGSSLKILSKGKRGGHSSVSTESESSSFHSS
C-C chemokine receptor type 5 (Homo sapiens), sequence (P51681 whole entry, looked up): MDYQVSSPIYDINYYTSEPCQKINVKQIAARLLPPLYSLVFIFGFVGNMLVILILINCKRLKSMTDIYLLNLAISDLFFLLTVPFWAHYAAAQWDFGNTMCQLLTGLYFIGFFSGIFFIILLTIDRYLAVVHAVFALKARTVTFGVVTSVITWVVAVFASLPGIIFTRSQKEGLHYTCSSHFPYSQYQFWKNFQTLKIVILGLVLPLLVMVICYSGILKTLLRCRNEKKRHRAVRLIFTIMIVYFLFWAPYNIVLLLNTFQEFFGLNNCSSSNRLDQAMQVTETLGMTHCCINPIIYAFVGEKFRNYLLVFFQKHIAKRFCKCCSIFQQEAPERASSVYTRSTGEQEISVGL
Substance-P receptor (Homo sapiens), sequence (P25103 whole entry): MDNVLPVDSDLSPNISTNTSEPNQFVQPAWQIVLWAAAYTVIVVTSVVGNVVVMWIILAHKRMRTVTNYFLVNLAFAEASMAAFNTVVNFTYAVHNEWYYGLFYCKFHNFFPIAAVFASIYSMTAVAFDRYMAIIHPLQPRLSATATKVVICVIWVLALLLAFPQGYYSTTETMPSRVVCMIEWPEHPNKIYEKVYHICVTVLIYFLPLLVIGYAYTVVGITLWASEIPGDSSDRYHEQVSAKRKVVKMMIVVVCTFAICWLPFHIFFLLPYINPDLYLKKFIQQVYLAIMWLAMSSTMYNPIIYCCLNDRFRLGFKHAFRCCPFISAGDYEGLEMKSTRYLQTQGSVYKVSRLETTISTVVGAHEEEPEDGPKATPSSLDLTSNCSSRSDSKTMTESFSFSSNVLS

Regarding `Nc1nc(C(CCN2CCN(c3ccc(F)cc3)CC2)C(=O)NCc2cc(C(F)(F)F)cc(C(F)(F)F)c2)cs1` (stereo unspecified), the inhibition in series [1] is 70%.

Take `CC(=O)Nc1nc(C(CCN2CCC(c3ccccc3)CC2)C(=O)NCc2cc(C(F)(F)F)cc(C(F)(F)F)c2)cs1` (stereo unspecified): the inhibition is 7% in [2]; 27% in series [6]; 66% in series [8]; 86% in [14]; 44% in series [18]; 56% in series [20]. Further, the Tmax was 0.5 h in [3] and 2.2 h in [17]. For the same molecule, the figures for the clearance in [4] and in [19] were 52.5 mL/min/kg and 21.6 mL/min/kg, respectively. Also, the peak concentration (Cmax) came to 18 nM in [5] and 64 nM in series [10]. For the same molecule, the values for the half-life in series [7] and in [16] were 2.28 h and 1.4 h, respectively. Also, the bioavailability in [9] turned out to be 1.6%; in series [11], 17%. The molecule also had a pIC50 in [12] of 8.28. Besides, the Vd was found to be 5.3 L/kg in [13] and 4 L/kg in series [15].

Molecule `COC(=O)Nc1nc([C@@H](CCN2CCC(c3ccccc3)CC2)C(=O)NCc2cc(C(F)(F)F)cc(C(F)(F)F)c2)cs1` returned an inhibition in [1] of 85%.
